Assays:
[1] = target: GABA-A receptor; anion channel; assay: In vitro inhibition of [3H]flunitrazepam binding to GABA-A Benzodiazepine receptor of rat cerebral cortex membranes; type: cell membranes, Membrane
Procedure, shortened: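 Washed rat cerebral cortex membranes (adult male Sprague-Dawley, 175–250 g) in 50 mM Tris-HCl pH 7.4, three wash spins at 20000g. Incubated with [3H]flunitrazepam (final 0.9–1.1 nM) and six to eight inhibitor concentrations for 120 min at 4 °C, then filtered. Nonspecific binding defined with Ro 15-1788 (10 μM). IC50 from sigmoid fit; mean of at least two determinations.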

[2] = Partition coefficient (logP); type: physicochemical; details: octanol/water
[3] = system: Mus musculus; assay: In vivo anticonvulsant activity was determined in male NIH/Swiss mice after intraperitoneal administration; Antagonist; type: functional, organism-based
Procedure, shortened: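 Male NIH/Swiss mice (20–25 g) dosed ip with drug in 20% diluted Emulphor/80% saline, or vehicle. Antagonism run in groups of 10: test agent at various doses, diazepam (2.5 mg/kg) 15 min later, then PTZ challenge (80 mg/kg) after another 15 min. Seizures scored over 15 min. EC50 read graphically from percent convulsions versus log dose.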

CCOC(=O)c1cc2c3cc(OCc4ccccc4)ccc3n(C)c2cn1 gave an IC50 [1] greater than 5000 nM.
In the case of CCOC(=O)c1ncc2[nH]c3ccc(OCc4ccccc4)cc3c2c1COC, the logP [2] is reported as 3.97 and the IC50 [1] is reported as 1 nM.
CCOC(=O)c1cc2c3cc(OCc4ccccc4)ccc3nc-2c[nH]1 gave an IC50 [1] of 8.9 nM.
With CCOC(=O)c1ncc2c(c1COC)c1cc(OCc3ccccc3)ccc1n2C the IC50 [1] was 945 nM.
CCOC(=O)c1[nH]cc2nc3ccc(O)cc3c-2c1COC gave a logP [2] of 1.44 and an IC50 [1] of 0.9 nM.
CCOC(=O)c1ncc2[nH]c3ccccc3c2c1COC showed an EC50 [3] of 15 mg/kg and an IC50 [1] of 2.3 nM.
For CCOC(=O)c1[nH]cc2nc3ccc(OCc4ccccc4)cc3c-2c1CC, the IC50 [1] was 22 nM.
For CCOC(=O)c1[nH]cc2nc3ccc(OC)cc3c-2c1COC, the EC50 [3] was 1.25 mg/kg and the IC50 [1] was 0.5 nM.
In the case of CCOC(=O)c1ncc2c(c1CC)c1cc(OCc3ccccc3)ccc1n2C, the IC50 [1] is reported as greater than 5000 nM.

— ChEMBL document CHEMBL1124717, “Structural requirements for agonist actions at the benzodiazepine receptor: studies with analogues of 6-(benzyloxy)-4-(methoxymethyl)-beta-carboline-3-carboxylic acid ethyl ester” (J Med Chem, 1990)
